Measurements from ChEMBL document CHEMBL3351976, “Flexible, polymer-supported synthesis of sphingosine derivatives provides ceramides with enhanced biological activity” (Bioorg Med Chem, 2014).
pIC50: −log10 of the molar value.

Legend:
[1] = Antiproliferative activity against human HL60 cells after 24 hrs by Alamar blue assay; type: functional, cell-based, HL-60; conditions: for pIC50: Homo sapiens, HL-60, 24 h, read-out: IC50; for IC50: hl-60
How it was run: (§1)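 Cells seeded at 5000 per well and preincubated 24 h at 37 °C/5% CO₂, then exposed to compounds in DMSO (final DMSO 0.5%; DMSO-only controls) at 6.25–200 µM for a further 24 h at 37 °C. Alamar Blue added to 10% final, fluorescence read (ex 535/em 590 nm) after 4 h and 24 h further incubation. IC50 from triplicates.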

[2] = test system: HepG2; assay: Antiproliferative activity against human HepG2 cells after 24 hrs by Alamar blue assay; type: functional, cell-based; conditions: for pIC50: Homo sapiens, HepG2, 24 h, read-out: IC50; for IC50: hepg2; how it was run: as §1
[3] = Antiproliferative activity against rat PC12 cells after 24 hrs by Alamar blue assay; type: functional, cell-based, PC-12; conditions: for pIC50: Rattus norvegicus, PC-12, 24 h, read-out: IC50; for IC50: pc-12; how it was run: as §1

Structure (SMILES) | pIC50 [1] | pIC50 [2] | pIC50 [3] | IC50 [1] | IC50 [2] | IC50 [3]
CCCCCCCCCCCCC/C=C/[C@@H](O)[C@H](CO)NC(C)=O | 4.59 | 4.24 | 4.01 | – | – | –
CCCCCCCCCCCCC/C=C/C(=O)[C@H](CO)NC(C)=O | 4.37 | 3.76 | < 3.70 | – | – | –
CCCCCCCCc1ccc(/C=C/[C@@H](O)[C@H](CO)NC(C)=O)cc1 | 4.96 | 4.51 | 4.40 | – | – | –
CC(=O)N[C@@H](CO)[C@H](O)/C=C/c1ccc(-c2ccccc2)cc1 | – | – | – | ND(Unstable) | ND(Unstable) | ND(Unstable)
CCCCCCCCc1ccc(/C=C/C(=O)[C@H](CO)NC(C)=O)cc1 | – | 4.19 | 4.15 | ND(Unstable) | – | –
CC(=O)N[C@@H](CO)C(=O)/C=C/c1ccccc1 | 4.32 | < 3.70 | 4.38 | – | – | –
CC(=O)N[C@@H](CO)C(=O)/C=C/c1ccc(-c2ccccc2)cc1 | 4.30 | 4.39 | 4.23 | – | – | –
CC(=O)N[C@@H](CO)[C@H](O)/C=C/c1ccccc1 | – | – | – | ND(Unstable) | ND(Unstable) | ND(Unstable)
